1 molecule from ChEMBL document CHEMBL4390684, “The synthesis of 4,6-diaryl-2-pyridones and their bioactivation in CYP1 expressing breast cancer cells” (Bioorg Med Chem Lett, 2019) can be followed below.

A word on the pIC50: it is −log10 of the IC50, conventionally taken in molar units. As a reminder, the half-life is how long it takes for the measured level to halve.

pIC50: −log10 of the molar value.

In series [1] the test system is MCF7. The experiment in a line: Antiproliferative activity against ER positive human MCF7 cells expressing low level of CYP assessed as reduction in cell viability measured after 96 hrs by MTT assay. It counts as functional, cell-based. To be noted: MCF7, 96 h. The gist of the method:
(§1)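 Antiproliferative IC50 values were determined in MCF-7, MDA-MB-468, TCDD-treated MCF-7 (high CYP1A1 expression) and non-tumour MCF-10A breast cells. Each value is the mean of two independent experiments run in quadruplicate.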
Background: Tetrazolium dyes change colour on reduction, which living cells bring about.

The test system of series [2] is MCF7. The experiment in a line: Antiproliferative activity against […]-induced ER positive human MCF7 cells expressing CYP1A1 assessed as reduction in cell viability after 96 hrs by MTT assay. It counts as functional, cell-based. The note with it: MCF7, 96 h. The method, boiled down: as §1
Series [3] relates to MCF7. The series can be described thus: Activation factor, ratio of antiproliferative IC50 of ER positive human MCF7 cells expressing low level of CYP to antiproliferative IC50 of […]-induced ER positive human MCF7 cells expressing CYP1A1. In kind it is functional.
A short description of series [4]: Selectivity index, ratio of IC50 for human MCF10A cells to IC50 for human MDA-MB-468 cells expressing CYP1A1 and CYP1B1. In kind it is toxicity. The note with it: read-out: Ratio IC50.
The test system of series [5] is MDA-MB-468. The series can be described thus: Antiproliferative activity against ER negative human MDA-MB-468 cells expressing CYP1A1 and CYP1B1 assessed as reduction in cell viability measured after 96 hrs by MTT assay. The note with it: MDA-MB-468, 96 h. In kind it is functional, cell-based. The method, boiled down:
as §1

The subject of series [6] is MCF-10A. The experiment in a line: Cytotoxicity against human MCF10A cells assessed as reduction in cell viability after 96 hrs by MTT assay. It counts as cell-based. The gist of the method: as §1
Series [7] deals with MCF7. The series can be described thus: Antiproliferative activity against ER positive human MCF7 cells expressing low level of CYP assessed as reduction in cell viability in presence of CYP 1 inhibitor alpha-naphthoflavone at 1 uM measured after 96 hrs by MTT assay. It counts as functional, cell-based. The note with it: MCF7, 96 h.
The test system of series [8] is MCF7. The experiment in a line: Antiproliferative activity against […]-induced ER positive human MCF7 cells expressing CYP1A1 assessed as reduction in cell viability in presence of CYP 1 inhibitor alpha-naphthoflavone measured after 96 hrs by MTT assay. In kind it is functional, cell-based. The note with it: MCF7, 96 h.
For series [9], the system named is MDA-MB-468. The series can be described thus: Antiproliferative activity against ER negative human MDA-MB-468 cells expressing CYP1A1 and CYP1B1 assessed as reduction in cell viability in presence of CYP 1 inhibitor alpha-naphthoflavone at 1 uM measured after 96 hrs by MTT assay. To be noted: MDA-MB-468, 96 h. It counts as functional, cell-based.
Series [10] relates to MCF-10A. The experiment in a line: Antiproliferative activity against human MCF10A cells assessed as reduction in cell viability in presence of CYP 1 inhibitor alpha-naphthoflavone at 1 uM measured after 96 hrs by MTT assay.
The target in series [11] is T1, CYP1A1 (Homo sapiens, UniProt P04798).
T1 sequence (P04798 whole entry): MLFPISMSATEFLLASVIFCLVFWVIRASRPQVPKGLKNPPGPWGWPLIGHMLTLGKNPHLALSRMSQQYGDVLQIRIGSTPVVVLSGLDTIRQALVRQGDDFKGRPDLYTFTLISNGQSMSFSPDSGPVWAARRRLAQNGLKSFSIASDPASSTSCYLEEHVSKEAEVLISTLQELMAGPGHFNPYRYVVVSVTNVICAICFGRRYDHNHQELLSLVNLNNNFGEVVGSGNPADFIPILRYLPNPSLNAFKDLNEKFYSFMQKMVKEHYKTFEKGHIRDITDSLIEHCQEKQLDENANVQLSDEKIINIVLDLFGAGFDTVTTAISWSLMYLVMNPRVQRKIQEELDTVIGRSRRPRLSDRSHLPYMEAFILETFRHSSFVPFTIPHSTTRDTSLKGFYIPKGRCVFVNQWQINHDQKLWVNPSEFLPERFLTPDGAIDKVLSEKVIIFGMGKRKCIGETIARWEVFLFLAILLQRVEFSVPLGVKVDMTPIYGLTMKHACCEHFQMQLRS
The experiment in a line: Drug metabolism in supersomes expressing human CYP1A1 and coexpressing NADPH reductase assessed as CYP1A1-mediated drug metabolism by measuring compound half life at 10 uM in the presence of NADPH measured at 5 mins interval for 25 mins by reverse phase HPLC analysis. In kind it is ADME. The gist of the method:
(§2)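 Substrate was incubated with insect-cell Supersomes expressing human CYP1A1 or CYP1B1 plus NADPH reductase, at 20 pmol/mL CYP. Controls used non-CYP Supersomes, or omitted the compound, NADPH or active enzyme. Duplicate samples were taken every 5 min and quenched with ice-cold acetonitrile. After centrifugation, the supernatant was analysed by reverse-phase HPLC for parent depletion (half-life) and metabolite peaks.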

Series [12] concerns the target T2, CYP1B1 (Homo sapiens, UniProt Q16678).
T2 sequence (Q16678 whole entry): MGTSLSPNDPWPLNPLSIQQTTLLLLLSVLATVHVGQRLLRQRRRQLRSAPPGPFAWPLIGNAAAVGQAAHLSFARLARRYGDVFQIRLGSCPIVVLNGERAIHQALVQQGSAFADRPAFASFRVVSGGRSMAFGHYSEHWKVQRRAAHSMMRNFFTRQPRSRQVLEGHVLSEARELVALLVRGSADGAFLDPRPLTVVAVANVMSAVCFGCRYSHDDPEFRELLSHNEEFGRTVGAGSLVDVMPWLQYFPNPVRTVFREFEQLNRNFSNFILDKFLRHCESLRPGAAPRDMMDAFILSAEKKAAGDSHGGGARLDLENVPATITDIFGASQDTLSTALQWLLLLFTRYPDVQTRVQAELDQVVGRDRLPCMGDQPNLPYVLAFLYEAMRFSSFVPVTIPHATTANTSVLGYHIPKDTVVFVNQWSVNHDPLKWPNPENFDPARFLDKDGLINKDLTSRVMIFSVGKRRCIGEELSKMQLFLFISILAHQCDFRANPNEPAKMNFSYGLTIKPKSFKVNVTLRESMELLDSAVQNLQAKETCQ
The series can be described thus: Drug metabolism in supersomes expressing human CYP1B1 and coexpressing NADPH reductase assessed as CYP1B1-mediated drug metabolism by measuring compound half life at 10 uM in the presence of NADPH measured at 5 mins interval for 25 mins by reverse phase HPLC analysis. In kind it is ADME. The gist of the method: as §2

Series [13] concerns the target T3, Cytochrome P450 1A1 (Homo sapiens, UniProt P04798).
T3 sequence (P04798 whole entry): T1 sequence (P04798 whole entry)
The experiment in a line: Drug metabolism in supersomes expressing human CYP1A1 and coexpressing NADPH reductase assessed as CYP1A1-mediated 4-(3,4-Dihydroxyphenyl)-6-(2,4-dimethoxyphenyl)-1H-pyridin-2-one formation at 10 uM in the presence of NADPH measured at 5 mins interval for 25 mins by reverse phase HPLC method. In kind it is ADME. To be noted: recombinant enzyme. The method, boiled down: as §2

Series [14] has as its target T4, Cytochrome P450 1B1 (Homo sapiens, UniProt Q16678).
T4 sequence (Q16678 whole entry): T2 sequence (Q16678 whole entry)
The experiment in a line: Drug metabolism in supersomes expressing human CYP1B1 and coexpressing NADPH reductase assessed as CYP1B1-mediated 4-(3,4-Dihydroxyphenyl)-6-(2,4-dimethoxyphenyl)-1H-pyridin-2-one formation at 10 uM in the presence of NADPH measured at 5 mins interval for 25 mins by reverse phase HPLC method. It counts as ADME. To be noted: recombinant enzyme. The gist of the method:
as §2

The target in series [15] is T4, Cytochrome P450 1B1. The series can be described thus: Drug metabolism in supersomes expressing human CYP1B1 and coexpressing NADPH reductase assessed as CYP1B1-mediated second metabolite retention time at 10 uM in the presence of NADPH measured at 5 mins interval for 25 mins by reverse phase HPLC method. To be noted: recombinant enzyme. In kind it is ADME. The method, boiled down: as §2

On to `COc1ccc(-c2cc(-c3ccc4c(c3)OCO4)cc(=O)[nH]2)c(OC)c1`, for which the pIC50 in [1] is 5.05; in [2], 5.74; in [5] it was 7.40; in series [6] it was 4.40; in series [7] it was 4.92; in series [8] it was 5.05. In addition, the pIC50 in series [9] and in series [10] was below 4.00 in each case. For the same molecule, the “Ratio IC50” value in series [3] came to 5. The selectivity ratio in series [4] is 1000. In addition, the half-life at 10 µM in series [11] came to 12.9 min; in [12], 30.1 min. The Drug metabolism entry in series [13] and in series [14] was “Metabolite_Detected” in each case. In addition, in series [15], the Retention_time was determined as 9.22 min.
